For experiment [1], the system named is Plasma. Put plainly: Antioxidant activity against LDL-susceptible to oxidation in New Zealand White rabbit plasma assessed as increase in conjugated diene formation at 12.5 ug/mL after 30 mins. Format: functional, Oryctolagus cuniculus. The method in brief: (§1)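 LDL in phosphate-buffered KCl dialysis buffer (pH 7.4), dialysed 4 h at 4 °C in the dark and diluted to 0.25 mg LDL/mL (protein by Lowry, BSA standard). Compound (final 1.25, 2.5 or 5.0 × 10-5 g/mL) or saline vehicle preincubated ~30 min at 20 °C. Oxidation started with CuSO4 (final 5.0 µmol/L), 37 °C for 4 h. A234 monitored; conjugated diene increase = (A4h − A0h)/A0h × 100%.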

The test system of experiment [2] is Brain. Put plainly: Antioxidant activity against lipid peroxidation in Wistar rat brain assessed as inhibition of malondialdehyde release at 12.5 ug/mL by thiobarbituric acid method relative to control. Format: functional, tissue-based. Also noted: scale not given: the % may be the effect or the level left. In short, it runs like this:
(§2)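 Male Wistar rat brain homogenised fresh (10% w/v) in 50 mM phosphate buffer, pH 7.4; protein by Lowry. Aliquots incubated 30 min at 37 °C with compound (final 1.25, 2.5 or 5.0 × 10-5 g/mL) or saline vehicle. Stopped with SDS, then TBA in HCl/acetic acid, boiled 15 min. Chromogen extracted into n-butanol–pyridine (15:1); A532 read against MDA standards.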

Experiment [3] deals with Plasma. Kind of experiment: Antioxidant activity against LDL-susceptible to oxidation in New Zealand White rabbit plasma assessed as increase in conjugated diene formation at 50 ug/mL after 30 mins. Format: functional, Oryctolagus cuniculus. The method in brief:
as §1

Experiment [4] deals with Plasma. Put plainly: Antioxidant activity against LDL-susceptible to oxidation in New Zealand White rabbit plasma assessed as increase in conjugated diene formation at 25 ug/mL after 30 mins. In kind it is functional, Oryctolagus cuniculus. The method in brief:
as §1

Experiment [5] relates to Brain. Put plainly: Antioxidant activity against lipid peroxidation in Wistar rat brain assessed as inhibition of malondialdehyde release at 50 ug/mL by thiobarbituric acid method relative to control. In kind it is functional, tissue-based. Also on record: scale not given: the % may be the effect or the level left. The method in brief:
as §2

Experiment [6] has as its system Brain. Kind of experiment: Antioxidant activity against lipid peroxidation in Wistar rat brain assessed as inhibition of malondialdehyde release at 25 ug/mL by thiobarbituric acid method relative to control. Also noted: scale not given: the % may be the effect or the level left. Format: functional, tissue-based. The method in brief: as §2

SMILES strings stand for the structures.

Turning to `O=C1O[C@H]([C@@H](O)CO)C(O)=C1O` [ASCORBIC ACID], the Activity in the experiment with Plasma [1] was 3.7%; in the experiment with Brain [2], 50.1%.
With `COc1cc(/C=C/CO[C@@H]2O[C@H](CO[C@@H]3OC[C@](O)(CO)[C@H]3O)[C@@H](O)[C@H](O)[C@H]2O)cc(OC)c1O`, the Conjugated diene increase with Plasma [3] stood at 12.2%. The Activity with Plasma [4] amounted to 14.4%; in the experiment with Plasma [1], 17.6%; in the experiment with Brain [5], 32.1%; with Brain [6] it was 29.8%; with Brain [2], 26.5%.
Regarding `COc1cc2c(=O)oc3c(OC)c(O)cc4c(=O)oc(c1OC)c2c34`, in the experiment with Plasma [3], the Conjugated diene increase is given as 21%. Further, the Activity with Plasma [4] was determined as 27.2%; in the experiment with Plasma [1], 29.8%; with Brain [5], 31.1%; in the experiment with Brain [6], 24.6%; in the experiment on Brain [2], 18.3%.
With `COc1c(O)cc2c(=O)oc3c(OC)c(O)cc4c(=O)oc1c2c34`, the Conjugated diene increase in the experiment with Plasma [3] was 20.4%. The Activity with Plasma [4] turned out to be 28.9%; in the experiment on Plasma [1] it was 27%; in the experiment on Brain [5], 28.1%; with Brain [6], 20.1%; in the experiment with Brain [2], 21.8%.
Regarding `COc1cc(/C=C/CO[C@@H]2O[C@H](CO[C@@H]3OC[C@](O)(CO)[C@H]3O)[C@@H](O)[C@H](O)[C@H]2O)ccc1O`, in the experiment with Plasma [3], the Conjugated diene increase turned out to be 7.3%. For the same compound, the Activity amounted to 10.5% with Plasma [4]; 15.4% in the experiment on Plasma [1]; 35.6% with Brain [5]; 32.4% in the experiment on Brain [6]; 28.9% in the experiment on Brain [2].

Values taken from ChEMBL document CHEMBL1148984, “Bioactive compounds from the seeds of Punica granatum (pomegranate)” (2004).
